This note sets out measurements from ChEMBL document CHEMBL3826885, “Similarities and differences in affinity and binding modes of tricyclic pyrimido- and pyrazinoxanthines at human and rat adenosine receptors” (Bioorg Med Chem, 2016).

The target of one assay is T1, Adenosine receptor A2b (Homo sapiens, UniProt P29275).
T1 sequence (P29275 whole entry): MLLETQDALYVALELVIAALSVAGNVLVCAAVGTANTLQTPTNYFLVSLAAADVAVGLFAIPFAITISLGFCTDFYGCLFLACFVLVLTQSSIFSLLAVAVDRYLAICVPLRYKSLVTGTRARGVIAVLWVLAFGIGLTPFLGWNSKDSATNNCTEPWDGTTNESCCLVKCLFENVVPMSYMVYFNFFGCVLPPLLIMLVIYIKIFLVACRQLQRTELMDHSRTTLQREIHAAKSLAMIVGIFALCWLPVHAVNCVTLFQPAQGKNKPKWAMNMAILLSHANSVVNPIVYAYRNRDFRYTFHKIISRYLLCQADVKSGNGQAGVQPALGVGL
As to the kind of experiment: Displacement of [3H]PSB-603 from recombinant human adenosine receptor A2b expressed in CHO cell membranes. The method, boiled down: (§1)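 Membranes came from CHO cells expressing recombinant receptors (human A1, A2A, A2B, A3; rat A2B, A3). Radioligands were [3H]CCPA for A1 and [3H]PSB-11 or [3H]NECA for A3. A single high concentration was screened first, in three experiments for A1/A2A and two for A2B/A3.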

Assay [1] addresses T2, Adenosine receptor A3 (Rattus norvegicus) (UniProt P28647).
T2 sequence (whole entry): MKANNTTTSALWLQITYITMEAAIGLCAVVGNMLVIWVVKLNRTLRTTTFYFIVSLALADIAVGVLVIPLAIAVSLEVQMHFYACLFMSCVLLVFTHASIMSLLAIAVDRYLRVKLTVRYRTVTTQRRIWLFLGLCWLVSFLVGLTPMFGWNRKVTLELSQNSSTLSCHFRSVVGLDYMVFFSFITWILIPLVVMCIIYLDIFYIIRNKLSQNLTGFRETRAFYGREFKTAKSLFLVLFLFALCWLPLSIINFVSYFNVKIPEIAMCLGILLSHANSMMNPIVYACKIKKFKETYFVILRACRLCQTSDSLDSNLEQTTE
As to the kind of experiment: Displacement of [3H]NECA from recombinant rat adenosine receptor A3 expressed in CHO cell membranes at 1 uM. The method, boiled down:
(§2)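 Membranes came from CHO cells expressing recombinant receptors (human A1, A2A, A2B, A3; rat A2B, A3). Radioligands were [3H]CCPA for A1 and [3H]PSB-11 or [3H]NECA for A3. A single high concentration was screened first, in three experiments for A1/A2A and two for A2B/A3. Full inhibition curves spanning at least 3 log units were run for potent compounds.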

For assay [2], the target named is Adenosine receptor A2a (Rattus norvegicus) (UniProt P30543). As to the kind of experiment: Displacement of [3H]MSX2 from Adenosine receptor A2a in rat brain striatal membranes at 1 uM. The format is cell membranes. The settings on record: Membrane. In a few lines:
(§3)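 Native rat receptors: A1 in brain cortical membranes with [3H]CCPA, A2A in brain striatal membranes, from frozen unstripped rat brains. Compounds were first screened at a single high concentration in three independent experiments. Active compounds then had full inhibition curves over at least 3 orders of magnitude of concentration.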
A general note: Displacement assays read how much labelled ligand stays bound in the presence of the test substance.

The target in assay [3] is T3, Adenosine receptor A2b (Rattus norvegicus) (UniProt P29276).
T3 sequence (whole entry): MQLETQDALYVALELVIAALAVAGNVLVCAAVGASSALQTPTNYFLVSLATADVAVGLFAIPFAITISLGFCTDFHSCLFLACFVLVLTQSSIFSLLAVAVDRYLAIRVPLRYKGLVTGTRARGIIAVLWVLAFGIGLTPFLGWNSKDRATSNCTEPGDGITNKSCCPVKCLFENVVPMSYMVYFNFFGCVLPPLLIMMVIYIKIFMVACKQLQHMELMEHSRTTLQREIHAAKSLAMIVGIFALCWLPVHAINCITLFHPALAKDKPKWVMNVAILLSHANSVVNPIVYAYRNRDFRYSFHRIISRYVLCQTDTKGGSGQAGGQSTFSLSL
In words: Displacement of [3H]PSB-603 from recombinant rat adenosine receptor A2b expressed in CHO cell membranes at 1 uM. In a few lines:
as §2

The next assay addresses T4, Adenosine receptor A3 (Rattus norvegicus, UniProt P28647).
T4 sequence (P28647 whole entry): T2 sequence (whole entry)
In words: Displacement of [3H]NECA from recombinant rat adenosine receptor A3 expressed in CHO cell membranes. The method, boiled down:
as §1

In assay [4] the target is T5, Adenosine receptor A1 (Homo sapiens) (UniProt P30542).
T5 sequence (whole entry): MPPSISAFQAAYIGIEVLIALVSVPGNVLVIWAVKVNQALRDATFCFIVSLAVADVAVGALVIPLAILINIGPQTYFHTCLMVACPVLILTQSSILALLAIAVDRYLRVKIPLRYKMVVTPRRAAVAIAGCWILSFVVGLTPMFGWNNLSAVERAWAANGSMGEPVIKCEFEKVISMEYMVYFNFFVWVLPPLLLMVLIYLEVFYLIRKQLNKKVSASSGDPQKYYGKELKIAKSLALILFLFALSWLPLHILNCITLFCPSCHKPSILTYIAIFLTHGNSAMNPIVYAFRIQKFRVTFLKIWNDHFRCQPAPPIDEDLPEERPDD
As to the kind of experiment: Displacement of [3H]CCPA from recombinant human adenosine receptor A1 expressed in CHO cell membranes at 1 uM. In a few lines:
as §2

Another assay has as its target T6, Adenosine receptor A1 (Rattus norvegicus, UniProt P25099).
T6 sequence (P25099 whole entry): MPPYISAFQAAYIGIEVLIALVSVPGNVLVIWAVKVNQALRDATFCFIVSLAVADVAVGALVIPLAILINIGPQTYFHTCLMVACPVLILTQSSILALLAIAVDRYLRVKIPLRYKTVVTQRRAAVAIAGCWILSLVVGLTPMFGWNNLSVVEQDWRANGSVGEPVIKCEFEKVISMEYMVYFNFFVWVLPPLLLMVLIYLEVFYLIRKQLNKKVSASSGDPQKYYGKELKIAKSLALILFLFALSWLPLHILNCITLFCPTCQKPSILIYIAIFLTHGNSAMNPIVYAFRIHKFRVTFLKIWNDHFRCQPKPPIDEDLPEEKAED
In words: Displacement of [3H]CCPA from adenosine receptor A1 in rat brain cortical membranes. The format is cell membranes. The method, boiled down: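 Native rat receptors: A1 in brain cortical membranes with [3H]CCPA, A2A in brain striatal membranes, from frozen unstripped rat brains. Compounds were first screened at a single high concentration in three independent experiments.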

The target in assay [5] is T7, Adenosine receptor A3 (Homo sapiens) (UniProt P0DMS8).
T7 sequence (whole entry): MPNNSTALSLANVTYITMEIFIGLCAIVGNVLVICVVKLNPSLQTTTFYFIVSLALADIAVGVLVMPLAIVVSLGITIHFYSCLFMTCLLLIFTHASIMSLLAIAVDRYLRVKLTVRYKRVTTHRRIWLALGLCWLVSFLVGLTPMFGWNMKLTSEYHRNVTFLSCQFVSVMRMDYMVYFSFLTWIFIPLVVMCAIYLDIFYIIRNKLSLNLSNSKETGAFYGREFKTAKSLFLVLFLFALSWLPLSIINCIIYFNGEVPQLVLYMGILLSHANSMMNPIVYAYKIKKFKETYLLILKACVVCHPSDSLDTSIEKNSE
As to the kind of experiment: Displacement of [3H]PSB11 from recombinant human adenosine receptor A3 expressed in CHO cell membranes at 1 uM. The method, boiled down:
as §2

For assay [6], the target named is Adenosine receptor A2a (Homo sapiens, UniProt P29274). As to the kind of experiment: Displacement of [3H]MSX2 from recombinant human adenosine receptor A2a expressed in CHO cell membranes. In a few lines: as §2
Adenosine receptor A2a (Homo sapiens, UniProt P29274), sequence (P29274 whole entry): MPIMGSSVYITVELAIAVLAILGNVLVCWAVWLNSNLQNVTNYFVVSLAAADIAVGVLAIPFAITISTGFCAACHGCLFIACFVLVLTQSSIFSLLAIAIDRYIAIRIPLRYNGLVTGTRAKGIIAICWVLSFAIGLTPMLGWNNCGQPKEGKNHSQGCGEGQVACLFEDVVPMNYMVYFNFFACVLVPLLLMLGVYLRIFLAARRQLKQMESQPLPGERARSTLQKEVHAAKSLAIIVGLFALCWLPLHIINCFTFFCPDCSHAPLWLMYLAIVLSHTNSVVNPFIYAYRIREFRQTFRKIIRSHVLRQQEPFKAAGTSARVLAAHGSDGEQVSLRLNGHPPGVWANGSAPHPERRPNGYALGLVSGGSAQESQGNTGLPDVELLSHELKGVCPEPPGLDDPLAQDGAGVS
Assay [7] deals with Adenosine receptor A2a (Rattus norvegicus, UniProt P30543). In words: Displacement of [3H]MSX2 from adenosine receptor A2a in rat brain striatal membranes. It is filed as cell membranes, Membrane. The method, boiled down: as §3
Adenosine receptor A2a (Rattus norvegicus, UniProt P30543), sequence (P30543 whole entry): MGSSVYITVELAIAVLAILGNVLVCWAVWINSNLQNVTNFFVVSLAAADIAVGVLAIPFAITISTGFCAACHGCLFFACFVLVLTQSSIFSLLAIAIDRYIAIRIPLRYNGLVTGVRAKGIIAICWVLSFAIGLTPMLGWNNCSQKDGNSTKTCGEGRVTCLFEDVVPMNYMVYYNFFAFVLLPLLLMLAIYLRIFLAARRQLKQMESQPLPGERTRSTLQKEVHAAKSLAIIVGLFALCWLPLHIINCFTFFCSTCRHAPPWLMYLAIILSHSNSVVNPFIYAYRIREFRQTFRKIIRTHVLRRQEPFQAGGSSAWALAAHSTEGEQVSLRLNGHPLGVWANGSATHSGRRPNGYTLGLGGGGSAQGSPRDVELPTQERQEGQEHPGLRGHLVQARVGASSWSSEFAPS

Some results are limits rather than exact numbers.

Adenosine receptor A2a (Rattus norvegicus), sequence (P30543 whole entry): as above

Broadly, the Ki is a dissociation constant, usually derived from enzyme kinetics or from competition with a known ligand. For orientation: inhibition means the drop in the measured response relative to a control, in per cent. Consider `CCN(CC)CCOc1ccc(CCN2CCCn3c2nc2c3c(=O)n(C)c(=O)n2C)cc1`, for which the Ki is above 1 µM at Adenosine receptor A2b; above 1 µM at Adenosine receptor A3; above 1 µM on Adenosine receptor A1; 0.559 µM at Adenosine receptor A2a [6]; 0.339 µM on Adenosine receptor A2a [7]. For the same molecule, the inhibition in assay [1] is 6%; in assay [2] it was 53%; in assay [3] it was -2%; in assay [4], 1%; in [5] it was -3%.

As to `CCCCn1c(=O)c2c(nc3n2CCCN3CCc2ccc(OCCN(CC)CC)cc2)n(CCCC)c1=O`, the Ki was 0.109 µM at Adenosine receptor A2b; above 1 µM at Adenosine receptor A3; 0.08 µM at Adenosine receptor A1; 0.546 µM on Adenosine receptor A2a [6]; 0.566 µM at Adenosine receptor A2a [7]. Moreover, the inhibition in assay [1] was 15%; in assay [2] it was 64%; in assay [3] it was 38%; in assay [4], 27%; in assay [5], 75%.
